We go through eight compounds from ChEMBL document CHEMBL4052710 (Bioorg Med Chem Lett, 2017).

As a reminder, the inhibition is the change of the read-out against control, counted positive when it falls.

Test [1] deals with OVCAR-5. The experiment in a line: Growth inhibition of human OVCAR5 cells incubated for 72 hrs at 10 uM by CCK8 assay. It counts as functional. The note with it: OVCAR-5, 72 h, read-out: GI. The essentials:
(§1)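 CCK8 viability assay on a panel of human cancer cell lines, with an initial screen at fixed concentrations of 1 µM and 10 µM.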
In general terms: Tetrazolium dyes change colour on reduction, which living cells bring about.

Test [2] deals with NCI-H460. The experiment in a line: Growth inhibition of human H460 cells incubated for 72 hrs at 10 uM by CCK8 assay. It counts as functional. The conditions noted are these: NCI-H460, 72 h, read-out: GI. The essentials: as §1
The test system of test [3] is HeLa. The experiment in a line: Growth inhibition of human HeLa cells incubated for 72 hrs at 10 uM by CCK8 assay. Type of test: functional. The conditions noted are these: read-out: GI. Summed up: as §1
In test [4] the test system is OVCAR-5. The experiment in a line: Growth inhibition of human OVCAR5 cells incubated for 72 hrs at 1 uM by CCK8 assay. Type of test: functional. The conditions noted are these: OVCAR-5, 72 h, read-out: GI. Summed up:
as §1

Test [5] has as its system SiHa. The experiment in a line: Growth inhibition of human SiHa cells incubated for 72 hrs at 1 uM by CCK8 assay. It counts as functional. The conditions noted are these: read-out: GI. Summed up: as §1
Test [6] deals with SiHa. The experiment in a line: Growth inhibition of human SiHa cells incubated for 72 hrs at 10 uM by CCK8 assay. It counts as functional. The note with it: read-out: GI. The essentials: as §1
The subject of test [7] is T47D. The experiment in a line: Growth inhibition of human T47D cells incubated for 72 hrs at 10 uM by CCK8 assay. Type of test: functional. The note with it: read-out: GI. Summed up:
as §1

Test [8] has as its system HeLa. The experiment in a line: Growth inhibition of human HeLa cells incubated for 72 hrs at 1 uM by CCK8 assay. It counts as functional. The note with it: read-out: GI. The essentials: as §1
The test system of test [9] is NCI-H1299. The experiment in a line: Growth inhibition of human H1299 cells incubated for 72 hrs at 10 uM by CCK8 assay. It counts as functional. The conditions noted are these: NCI-H1299, 72 h, read-out: GI. Summed up:
as §1

Test [10] concerns T47D. The experiment in a line: Growth inhibition of human T47D cells incubated for 72 hrs at 1 uM by CCK8 assay. The note with it: read-out: GI. Type of test: functional. Summed up: as §1
In test [11] the test system is NCI-H460. The experiment in a line: Growth inhibition of human H460 cells incubated for 72 hrs at 1 uM by CCK8 assay. It counts as functional. The conditions noted are these: NCI-H460, 72 h, read-out: GI. Summed up: as §1
Test [12] has as its system NCI-H1299. The experiment in a line: Growth inhibition of human H1299 cells incubated for 72 hrs at 1 uM by CCK8 assay. Type of test: functional. The conditions noted are these: NCI-H1299, 72 h, read-out: GI. The essentials:
as §1

For test [13], the system named is A549. The experiment in a line: Growth inhibition of human A549 cells incubated for 72 hrs at 1 uM by CCK8 assay. It counts as functional. The conditions noted are these: A549, 72 h, read-out: GI. The essentials: as §1
Test [14] concerns A549. The experiment in a line: Growth inhibition of human A549 cells incubated for 72 hrs at 10 uM by CCK8 assay. Type of test: functional. The conditions noted are these: A549, 72 h, read-out: GI. The essentials:
as §1

For test [15], the target named is CDK4/Cyclin D3 (Homo sapiens) (UniProt P11802+P30281). The experiment in a line: Inhibition of human CDK4/CyclinD3 at 1 uM by enzymatic radiometric assay. Type of test: protein-complex assay. Summed up:
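Kinase panel run through the Eurofins KinaseProfiler, with compound at a fixed 1 µM. Values are means of two independent experiments.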

For test [16], the target named is Vascular endothelial growth factor receptor 2 (Homo sapiens, UniProt P35968). The experiment in a line: Inhibition of human VEGFR2 at 1 uM by enzymatic radiometric assay.
Chain of Vascular endothelial growth factor receptor 2 (P35968 whole entry): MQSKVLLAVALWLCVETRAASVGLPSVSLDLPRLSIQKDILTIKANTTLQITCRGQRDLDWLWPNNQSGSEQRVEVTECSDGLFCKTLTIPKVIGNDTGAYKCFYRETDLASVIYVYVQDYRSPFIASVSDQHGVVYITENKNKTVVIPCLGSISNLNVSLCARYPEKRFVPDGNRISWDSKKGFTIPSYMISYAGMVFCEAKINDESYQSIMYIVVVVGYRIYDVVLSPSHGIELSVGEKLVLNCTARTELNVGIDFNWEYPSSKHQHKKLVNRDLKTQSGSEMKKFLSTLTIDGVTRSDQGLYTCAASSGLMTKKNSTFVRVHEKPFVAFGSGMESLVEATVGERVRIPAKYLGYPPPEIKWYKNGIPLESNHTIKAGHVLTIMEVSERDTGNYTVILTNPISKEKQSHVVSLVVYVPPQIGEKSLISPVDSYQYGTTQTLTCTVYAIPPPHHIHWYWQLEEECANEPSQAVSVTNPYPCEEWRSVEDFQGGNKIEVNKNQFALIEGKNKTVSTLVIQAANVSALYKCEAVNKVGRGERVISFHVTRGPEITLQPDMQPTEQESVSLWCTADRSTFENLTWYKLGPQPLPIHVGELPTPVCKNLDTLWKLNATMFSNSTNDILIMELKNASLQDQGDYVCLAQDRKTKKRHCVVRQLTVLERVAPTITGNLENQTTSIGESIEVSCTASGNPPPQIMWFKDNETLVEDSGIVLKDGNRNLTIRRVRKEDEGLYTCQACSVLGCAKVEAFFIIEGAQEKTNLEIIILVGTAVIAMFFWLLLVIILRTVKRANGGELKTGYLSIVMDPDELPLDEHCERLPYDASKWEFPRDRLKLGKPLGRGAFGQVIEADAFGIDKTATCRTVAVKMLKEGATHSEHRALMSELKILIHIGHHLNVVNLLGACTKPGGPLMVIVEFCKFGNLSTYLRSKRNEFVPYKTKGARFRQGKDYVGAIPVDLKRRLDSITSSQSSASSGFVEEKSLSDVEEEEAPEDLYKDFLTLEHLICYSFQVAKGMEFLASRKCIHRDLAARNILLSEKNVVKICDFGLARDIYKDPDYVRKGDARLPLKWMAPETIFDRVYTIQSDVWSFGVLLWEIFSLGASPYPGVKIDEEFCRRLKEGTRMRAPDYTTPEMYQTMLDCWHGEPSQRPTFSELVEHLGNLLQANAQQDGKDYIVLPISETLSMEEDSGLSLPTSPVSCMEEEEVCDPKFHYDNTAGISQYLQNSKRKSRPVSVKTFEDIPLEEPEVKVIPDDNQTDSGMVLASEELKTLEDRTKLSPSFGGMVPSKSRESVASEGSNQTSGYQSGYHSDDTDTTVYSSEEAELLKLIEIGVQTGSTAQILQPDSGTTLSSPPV

Regarding `CN(C)C(=O)c1cc2cnc(Nc3ccc(N)cn3)nc2n1C1CCCC1`, the inhibition of growth at 10 µM in [1] came out at 68%; in [2], 62%; in [3] it was 68.7%; in test [6] it was 61.5%; in test [7], 61.1%; in test [9] it was 82.1%. Also, the inhibition of growth at 1 µM in test [4] is 12.3%; in [5], -21.2%; in test [8] it was 3.7%; in test [10], 18.8%; in test [11], -0.6%; in [12] it was 60.1%.

For the compound `Nc1ccc(NC(=O)C2(C(=O)Nc3ccc(F)cc3)CC2)cc1F`, the inhibition of growth at 10 µM was 9.7% in test [1]; 62.9% in [2]; 71.8% in [3]; 36% in test [6]; 30.4% in test [7]; 59.2% in [9]. The inhibition of growth at 10 µM in [14] was 14.6%. The inhibition of growth at 1 µM came to 6.7% in [4]; 21.7% in test [5]; 14% in [8]; 5.6% in test [10]; 16.3% in test [13]; 26.7% in test [11]. The inhibition of growth at 1 µM in [12] was 46.2%.

Consider `CN(C)C(=O)c1cc2cnc(Nc3ccc(NC(=O)C4(C(=O)Nc5ccc(Br)cc5)CC4)cc3)nc2n1C1CCCC1`, for which the inhibition of growth at 10 µM amounted to 87.8% in [1]; 96.4% in test [2]; 98.8% in [6]; 94.3% in test [7]; 76.9% in [9]; 90.3% in test [14]. For the same compound, the inhibition in test [15] is 48%; in [16], 26%. Moreover, the inhibition of growth at 1 µM in test [4] was 13.7%; in [5], 23.2%; in test [10], 21.1%; in test [13], -6.6%; in test [11], 31.5%; in test [12] it was 27.6%.

As for `CN(C)C(=O)c1cc2cnc(Nc3ccc(NC(=O)C4(C(=O)Nc5ccc(Cl)c(C(F)(F)F)c5)CC4)cc3)nc2n1C1CCCC1`, the inhibition of growth at 10 µM stood at 48% in test [1]; 91.9% in [2]; 55.6% in test [3]; 61.1% in test [6]; 55.8% in test [7]; 90.4% in test [9]. Further, the inhibition of growth at 10 µM in test [14] is 88.1%. The inhibition in test [15] was 24%; in test [16] it was 4%. The inhibition of growth at 1 µM in [4] is -2.4%; in [5] it was -11.2%; in test [8], 16.5%; in [10] it was 6.9%; in [13], 1.1%; in [11], 2.1%. For the same compound, the inhibition of growth at 1 µM in test [12] is 39.5%.

Turning to `CN(C)C(=O)c1cc2cnc(Nc3ccc(NC(=O)C4(C(=O)Nc5ccc(F)cc5)CC4)cc3F)nc2n1C1CCCC1`, the inhibition of growth at 10 µM in test [1] came out at 33%; in test [2], 53%; in test [3] it was 49.5%; in test [6], 44.4%; in test [7], 67.9%; in test [9], 82.6%. Moreover, the inhibition in [15] is 87%; in test [16], 33%. Besides, the inhibition of growth at 1 µM in test [4] is -0.9%; in test [5] it was 6.6%; in [8], 6.2%; in test [10], 6.3%; in test [11] it was 11.9%; in test [12], 52.3%.

As to `CN(C)C(=O)c1cc2cnc(Nc3ccc(NC(=O)C4(C(=O)Nc5cccc(O)c5)CC4)cc3)nc2n1C1CCCC1`, the inhibition of growth at 10 µM in test [1] was 86%; in test [2], 94.9%; in test [3] it was 96.6%; in test [6], 75.7%; in [7] it was 83.7%; in [9], 78.5%. The inhibition in test [15] was 94%; in test [16], 24%. The inhibition of growth at 1 µM is 58.5% in test [4]; -19.8% in test [5]; 57% in [8]; 80.7% in [10]; 75.5% in test [11]; 77.5% in test [12].

With `CN(C)C(=O)c1cc2cnc(Nc3ccc(NC(=O)C4(C(=O)Nc5ccccc5)CC4)cc3)nc2n1C1CCCC1`, the inhibition of growth at 10 µM in test [1] worked out at 77.1%; in [2], 95.9%; in [6], 106%; in test [7], 93.9%; in test [9], 90.5%; in test [14], 88.8%. The inhibition worked out at 82% in [15] and 8% in test [16]. For the same compound, the inhibition of growth at 1 µM in test [4] was 52.1%; in [5] it was 58%; in test [10] it was 52.8%; in test [13], 75%; in test [11], 42.4%; in [12], 71.2%.

Turning to `CN(C)C(=O)c1cc2cnc(Nc3ccc(NC(=O)C4(C(=O)Nc5cccc(Cl)c5)CC4)cc3)nc2n1C1CCCC1`, the inhibition of growth at 10 µM came to 88.1% in test [1]; 101% in test [2]; 97.3% in test [6]; 92.6% in test [7]; 84.1% in [9]; 90.7% in test [14]. Further, the values for the inhibition in [15] and in test [16] were 44% and 15%, respectively. The inhibition of growth at 1 µM in [4] was determined as 15.5%; in test [5], 16.2%; in test [10], 39.3%; in [13] it was 8.3%; in test [11], 44%; in test [12], 47.9%.
